Consider one molecule from ChEMBL document CHEMBL4043073, “Boronic Acid Modifications Enhance the Anti-Influenza A Virus Activities of Novel Quindoline Derivatives” (J Med Chem, 2017).

Activity calls are given as the source filed them. The rule behind the calls is not given here.

The test system of series [1] is Influenza A virus. Put plainly: Antiviral activity against Influenza A virus (A/Puerto Rico/8/34(H1N1)) infected in MDCK cells assessed as reduction in viral HA titer by measuring reduction in chicken RBC […] after 24 hrs by hemagglutination test. The conditions noted are these: A/Puerto Rico/8/1934(H1N1). It is filed as functional, cell-based. The method in brief: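 MDCK cells infected at MOI 3.0 (single-cycle) with PR8, Cal09 or swine H3N2 Minnesota, then treated with compound for 24 h. Supernatant HA titers were read by 2-fold serial dilution with an equal volume of 1% chicken RBCs, 60 min at 4 °C. Expressed as percent of untreated-cell HA titer; IC50 derived; n = 4.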

In series [2] the test system is Influenza A virus. Kind of series: Antiviral activity against Influenza A virus (A/Puerto Rico/8/34(H1N1)) infected in MDCK cells assessed as virus yeild reduction preincubated with virus at 37 degreeC for 1 hr followed by viral infection for 1 hr measured after 3 days by crystal violet staining based plaque assay. It counts as functional, cell-based. Particulars: A/Puerto Rico/8/1934(H1N1). The essentials:
(§1)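 Plaque reduction: about 50–100 PFU/well of PR8, Cal09 or Minnesota preincubated with compound (0–10 μM) 1 h at 37 °C. Mixture then adsorbed to MDCK monolayers 1 h at 4 °C. Overlay was DMEM with 1.5% agarose, DEAE-dextran and 1 μg/mL TPCK-trypsin for 3 days at 37 °C. Glutaraldehyde fix, crystal violet stain, plaque count; IC50 derived; n = 4.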

Series [3] can be described thus: Antiviral activity against Influenza A virus (A/California/04/2009(H1N1)) infected in MDCK cells assessed as virus yeild reduction preincubated with virus at 37 degC for 1 hr followed by viral infection for 1 hr measured after 3 days by crystal violet staining based plaque assay. It counts as functional, cell-based. The method in brief: as §1
The next series is filed under the species Canis lupus familiaris. Put plainly: Inhibition of NFkappaB activation-mediated viral endocytosis in MDCK cells infected with Influenza A virus (A/Puerto Rico/8/34(H1N1)) assessed as Akt phosphorylation level at 10 uM preincubated with virus for 1 hr followed by viral infection measured after 4 hrs by Western blot method relative to control (reference value: 1.4). It counts as cell-based. The method in brief:
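PR8 (MOI 1.0) pretreated with compound 1 h at 37 °C, then MDCK cells were kept in infecting medium with 5 or 10 μM for 4 h; ribavirin 50 μg/mL as comparator. Lysates were immunoblotted for phospho-ERK1/2, p38, NF-κB or Akt, with β-actin/GAPDH loading controls and AP/NBT-BCIP detection. Densitometry was normalised to uninfected cells (= 1.0); n = 3.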
A general note: Immunoblotting shows a protein as a band on a membrane.

For series [4], the system named is Influenza A virus. Put plainly: Antiviral activity against Influenza A virus (A/Puerto Rico/8/34(H1N1)) infected in Kunming mouse assessed as intact columnar epithelium in bronchiole without inflammatory cell infiltration at 10 mg/kg/day, po qd for 4 days by hematoxylin and eosin staining based assay. It counts as functional, organism-based. The conditions noted are these: A/Puerto Rico/8/1934(H1N1).

Series [5] is described as follows: Drug uptake in human A549 cells at 20 uM after 4 hrs by DAPI staining based confocal microscopic analysis. It is filed as ADME, cell-based. The conditions noted are these: a549, 4 h. The essentials: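 A549 cells incubated with 20 μM compound 4 h at 37 °C, then fixed and DAPI-stained. Compound intrinsic fluorescence located by confocal microscopy.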
The next series relates to Vero. Put plainly: Inhibition of Influenza A virus (A/Puerto Rico/8/34(H1N1)) hemagglutinin expressed in African green monkey Vero cells assessed as reduction in acid-induced syncytium formation treated at pH 5 for 10 mins measured after 2 hrs by Hema3Stat Pak-staining based microscopic analysis. It is filed as cell-based. Particulars: Influenza A virus (A/Puerto Rico/8/1934(H1N1)). The method in brief:
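Vero cells transfected with PR8 HA plasmid. At 16 h HA was cleaved with 5 μg/mL TPCK-trypsin for 15 min at 37 °C. Cells were preincubated with compound 15 min at 37 °C, then held at pH 5.0 with compound for 10 min at 37 °C. After rinsing, cells were kept 2 h in 10% FBS medium, stained with Hema3Stat Pak and examined for syncytia by microscopy.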

By IC50 is commonly meant the midpoint of a concentration-inhibition curve. On to `O=C(Nc1ccccc1Nc1c2ccccc2nc2c1[nH]c1ccccc12)c1cccc(B(O)O)c1`, for which the Activity result in the series on Influenza A virus [1] was “Dose-dependent effect”. For the same molecule, the results for the IC50 (with Influenza A virus [1]; in the series with Influenza A virus [2]; in series [3]) were 2.5 µM, 3.2 µM and 3.7 µM, respectively. The fold change (FC) in the series listed under Canis lupus familiaris was 0.8. The result in the series with Influenza A virus [4] was Active. The Drug uptake entry in series [5] is “Active”. Besides, the inhibition result in the series on Vero was “inactive”.
